ChEMBL document CHEMBL2203110, “Inhibition of HIV-1 capsid assembly: optimization of the antiviral potency by site selective modifications at N1, C2 and C16 of a 5-(5-furan-2-yl-pyrazol-1-yl)-1H-benzimidazole scaffold” (Bioorg Med Chem Lett, 2012)

Columns and labels:
[1] = test system: Human immunodeficiency virus 1; assay: Antiviral activity against HIV1; type: functional, organism-based
How it was run: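 Cell-based HIV-1 replication assay. EC50 is the concentration that inhibits virus replication by 50%.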

[2] = target: T1, Structural capsid protein (Human immunodeficiency virus 1, UniProt Q76129); assay: Inhibition of HIV1 capsid protein assembly using 5'-fluorescein-labeled (TG)25 oligonucleotide after 2 hrs by fluorometry-based capsid disassembly assay
T1 sequence (Q76129 whole entry): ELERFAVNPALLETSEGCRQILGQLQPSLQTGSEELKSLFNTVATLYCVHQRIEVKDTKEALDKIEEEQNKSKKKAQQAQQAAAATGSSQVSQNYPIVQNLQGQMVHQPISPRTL
How it was run: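 Biotin-(TG)25 oligonucleotide (25 nM, overnight) immobilized on neutravidin wells; CA-NC (2 µM) assembled with 100 nM 5'-fluorescein (TG)25 in Tris pH 8.0/NaCl/ZnSO4/CHAPS/BSA/DTT buffer, 2 h RT, washed. Serially diluted compounds (buffer + 0.125% DMSO) added 2 h RT; washes, SDS release, captured fluorescence read. Ten-point curves fitted; IC50 = concentration giving 50% disassembly.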

[3] = target: T1, Structural capsid protein; assay: Inhibition of HIV1 capsid protein binding to fluorescein labeled 3-(5-(3-ethyl-5-(5-methylfuran-2-yl)-1H-pyrazol-1-yl)-1-((6-oxo-1,6-dihydropyridin-3-yl)methyl)-1H-benzo[d]imidazol-2-yl)-4-hydroxybenzoic acid after 15 mins by fluorescence polarization assay
How it was run: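 CA-NC protein (40 nM) mixed with 40 nM fluorescein probe plus serially diluted compounds in Tris pH 8.0, 100 mM NaCl, CHAPS, DTT buffer with 2% DMSO before mixing. 15 min incubation, then fluorescence polarization read. Wells without compound defined 0% displacement; probe-only wells defined 100%.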

[4] = Half life in human liver microsomes; type: ADME, Microsome
[5] = Permeability of the compound across human Caco2 cells; type: ADME, cell-based; settings: Caco-2, read-out: permeability
[6] = Half life in rat liver microsomes; type: ADME, Microsome

SMILES | EC50 [1] [nM] | IC50 [2] [nM] | IC50 [3] [nM] | half-life [4] [min] | Papp [5] [×10⁻⁶ cm/s] | half-life [6] [min]
CCc1cc(-c2ccc(C)o2)n(-c2ccc3c(c2)nc(-c2ccc(C(N)=O)cc2)n3Cc2ccc(=O)[nH]c2)n1 | 13000 | 170 | – | – | – | –
CCc1cc(-c2ccc(C)o2)n(-c2ccc3c(c2)nc(-c2cc(C(=O)N(C)C)ccc2O)n3Cc2ccc(OC)c(O)c2)n1 | 630 | 120 | – | – | – | –
CCc1cc(-c2ccc(C(F)(F)F)o2)n(-c2ccc3c(c2)nc(-c2cc(C(=O)N4CCCC4)ccc2O)n3Cc2ccc(=O)[nH]c2)n1 | 62 | – | 61 | 30 | 0.19 | 45
CCc1cc(-c2ccc(C)o2)n(-c2ccc3c(c2)nc(-c2cc(F)ccc2O)n3Cc2ccc(OC)c(O)c2)n1 | 10000 | 280 | – | – | – | –
CCc1cc(-c2ccc(C)o2)n(-c2ccc3c(c2)nc(-c2cc(C(=O)O)ccc2O)n3Cc2ccc(=O)[nH]c2)n1 | > 46000 | 56 | 650 | – | – | –
CCc1cc(-c2ccc(C(F)(F)F)o2)n(-c2ccc3c(c2)nc(-c2cc(C(=O)N4CCCC4)ccc2O)n3Cc2c[nH]c(=O)c(C)c2)n1 | 28 | – | 38 | 11 | 6.8 | 25
CCc1cc(-c2ccc(C(F)(F)F)o2)n(-c2ccc3c(c2)nc(-c2cc(C(=O)N4CCCC4)ccc2O)n3Cc2cc(C)c(=O)n(C)c2)n1 | 27 | – | 67 | 10 | 7.2 | 18
CCc1cc(-c2ccc(C)o2)n(-c2ccc3c(c2)nc(-c2ccccc2O)n3Cc2ccc(OC)c(O)c2)n1 | 6400 | 410 | – | – | – | –
CCc1cc(-c2ccc(C)o2)n(-c2ccc3c(c2)nc(-c2ccc(C(N)=O)cc2)n3Cc2ccc(OC)c(O)c2)n1 | 640 | 790 | – | – | – | –
CCc1cc(-c2ccc(C)o2)n(-c2ccc3c(c2)nc(-c2cc(C(=O)O)ccc2O)n3Cc2ccc(OC)c(O)c2)n1 | 6100 | 88 | 550 | – | – | –
CCc1cc(-c2ccc(C)o2)n(-c2ccc3c(c2)nc(-c2cc(C(=O)N(C)C)ccc2O)n3Cc2ccc(=O)[nH]c2)n1 | 590 | 49 | 44 | – | – | –
CCc1cc(-c2ccc(C(F)(F)F)o2)n(-c2ccc3c(c2)nc(-c2cc(C(=O)N(C)C)ccc2O)n3Cc2ccc(=O)[nH]c2)n1 | 91 | – | 59 | – | – | –
Cc1cc(-c2ccco2)n(-c2ccc3c(c2)nc(COc2ccc(C(=N)N)cc2)n3C)n1 | 28000 | 6000 | – | – | – | –
CCc1cc(-c2ccc(C)o2)n(-c2ccc3c(c2)nc(-c2ccc(C(N)=O)cc2)n3CC2CC2)n1 | 3500 | 1000 | – | – | – | –
CCc1cc(-c2ccc(C)o2)n(-c2ccc3c(c2)nc(-c2ccccc2O)n3Cc2ccc(=O)[nH]c2)n1 | 260 | 55 | 690 | – | – | –
CCc1cc(-c2ccc(C)o2)n(-c2ccc3c(c2)nc(-c2ccc(C(N)=O)cc2)n3Cc2ccc(OC)nc2)n1 | 3500 | 830 | – | – | – | –
CCc1cc(-c2ccc(C)o2)n(-c2ccc3c(c2)nc(-c2ccc(C(N)=O)cc2)n3Cc2cccnc2)n1 | 2600 | 360 | – | – | – | –
CCc1cc(-c2ccc(C)o2)n(-c2ccc3c(c2)nc(-c2cc(F)ccc2O)n3Cc2ccc(=O)[nH]c2)n1 | 260 | 41 | – | – | – | –
